Test results taken from ChEMBL document CHEMBL1129245, “N-heteroaryl-2-phenyl-3-(benzyloxy)piperidines: a novel class of potent orally active human NK1 antagonists” (J Med Chem, 1996).

How the values were obtained:
[1] = system: Cavia porcellus; test: Inhibition of SP induced dermal guinea pig after peroral administration; format: functional; settings: read-out: ID50 (the source's name)
Summary of the method: (§1)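 Guinea pigs dosed orally with antagonist, then challenged 1 h later with intradermal substance P. Vascular leakage measured as extravasation of Evans blue dye. ID50 (mg/kg po) taken from dose-response data, 5-12 animals per data point.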

[2] = organism: Oryctolagus cuniculus; test: Displacement of [3H]diltiazem from rabbit skeletal muscle calcium channel at 30 uM; format: tissue-based; settings: Muscle tissue
[3] = organism: Oryctolagus cuniculus; test: Displacement of [3H]diltiazem from rabbit skeletal muscle calcium channel; format: tissue-based; settings: Muscle tissue
[4] = target: Substance-P receptor (Homo sapiens, UniProt P25103); test: Displacement of [125 I]-Tyr8 SP from the cloned human Tachykinin receptor 1 expressed in CHO cells; format: cell-based
[5] = organism: Rattus norvegicus; test: Degradation of compound in incubations at 25 uM with normal rat liver microsomes after 4 hour relative to initial concentration of 1 uM; format: functional
Summary of the method: (§2)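 Each compound incubated at 25 µM with normal rat liver microsomes, P-450 at 1.45 nM/mg microsomal protein. Remaining substrate sampled at 15 min, 1 h, 4 h and 24 h and expressed relative to an initial concentration of 1.0. Single determination (n = 1).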

[6] = organism: Rattus norvegicus; test: Degradation of compound in incubations at 25 uM with normal rat liver microsomes after 1 hour relative to initial concentration of 1 uM; format: functional; summary of the method: as §2
[7] = organism: Rattus norvegicus; test: Degradation of compound in incubations at 25 uM with normal rat liver microsomes after 24 hour relative to initial concentration of 1 uM; format: functional; summary of the method: as §2
[8] = organism: Rattus norvegicus; test: Degradation of compound in incubations at 25 uM with normal rat liver microsomes after 15 min relative to initial concentration of 1 uM; format: functional
Summary of the method: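 Incubated at 25 µM with normal rat liver microsomes; P-450 at 1.45 nM/mg microsomal protein. Sampled at 15 min, 1 h, 4 h and 24 h. Remaining substrate reported relative to an initial level of 1.0, n = 1.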

[9] = system: Rattus norvegicus; test: Inhibition of […] of the rat after intravenous administration; format: functional; settings: read-out: ID50 (the source's name)
Summary of the method: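 Rats given test compound intravenously. Plasma extravasation in the dura mater measured, n = 8-10. ID50 reported in mg/kg iv.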

[10] = system: Cavia porcellus; test: Inhibition of SP- induced dermal guinea pig after peroral administration; format: functional; settings: read-out: ID50 (the source's name); summary of the method: as §1

Sequence of Substance-P receptor (P25103 whole entry): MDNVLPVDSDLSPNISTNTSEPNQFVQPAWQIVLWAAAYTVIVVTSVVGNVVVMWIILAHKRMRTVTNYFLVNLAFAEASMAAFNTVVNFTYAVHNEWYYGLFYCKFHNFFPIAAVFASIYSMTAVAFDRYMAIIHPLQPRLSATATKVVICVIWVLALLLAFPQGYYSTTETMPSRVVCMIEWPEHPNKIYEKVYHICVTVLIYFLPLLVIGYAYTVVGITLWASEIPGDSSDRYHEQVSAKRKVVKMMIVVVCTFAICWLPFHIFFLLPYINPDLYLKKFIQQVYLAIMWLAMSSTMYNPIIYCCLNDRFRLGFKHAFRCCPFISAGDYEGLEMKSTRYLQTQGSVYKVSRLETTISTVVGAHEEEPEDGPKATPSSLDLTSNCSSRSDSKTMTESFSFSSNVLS

NC(=O)CN1CCC[C@H](OCc2cc(C(F)(F)F)cc(C(F)(F)F)c2)[C@@H]1c1ccccc1
ED50 [1]: 0.8 mg/kg | Binding affinity [2]: 16%

FC(F)(F)c1cc(CO[C@H]2CCCN(Cc3ncc[nH]3)[C@H]2c2ccccc2)cc(C(F)(F)F)c1
Binding affinity [3]: 2.06 µM | IC50 [4]: 0.53 nM

FC(F)(F)c1cc(CO[C@H]2CCCN(Cc3c[nH]cn3)[C@H]2c2ccccc2)cc(C(F)(F)F)c1
Concentration [5]: 0.55 µM | Concentration [6]: 0.72 µM | Concentration [7]: 0.18 µM | Binding affinity [3]: 2.3 µM

FC(F)(F)c1cc(CO[C@H]2CCCN(Cc3cocn3)[C@H]2c2ccccc2)cc(C(F)(F)F)c1
Relative oncentration [8]: 0.05 µM | Binding affinity [3]: 23 µM | IC50 [4]: 1 nM

FC(F)(F)c1cc(CO[C@H]2CCCN(Cc3nnco3)[C@H]2c2ccccc2)cc(C(F)(F)F)c1
Binding affinity [3]: 10 µM | IC50 [4]: 0.97 nM

FC(F)(F)c1cc(CO[C@H]2CCCN(Cc3nn[nH]n3)[C@H]2c2ccccc2)cc(C(F)(F)F)c1
Binding affinity [3]: > 5 µM

FC(F)(F)c1cc(CO[C@H]2CCCN(Cc3nc[nH]n3)[C@H]2c2ccccc2)cc(C(F)(F)F)c1
ED50 [9]: 0.008 mg/kg | ED50 [10]: 0.4 mg/kg | Binding affinity [3]: > 100 µM
